Laboratory results as given in ChEMBL document CHEMBL1141765, “Alkaloids from Alangium javanicum and Alangium grisolleoides that mediate Cu2+-dependent DNA strand scission” (J Nat Prod, 2005).
Where “and” joins values, the source holds several entries; their conditions need not be identical. Identical values can stand only once.

Assays:
Escherichia coli [1] = experiment: Induction of DNA strand scission activity against Escherichia coli pBR322 assessed as form 2 DNA levels at 200 uM after 60 mins by electrophoresis in presence of 20 uM Cu2+; format: functional
Method in brief: (§1)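 Supercoiled pBR322 plasmid DNA (500 ng) was incubated with compound, with or without 20 µM Cu2+, in 10 mM Tris-HCl, pH 8.0. Compound came from DMSO, final DMSO ≤5%. Incubation was 37 °C for 60 min. Blank (DNA only) and Cu2+-only controls were included. Samples were run on 1.0% agarose gels with ethidium bromide in TBE, pH 8.3. Form I→Form II conversion was quantified by gel densitometry.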

Escherichia coli [2] = experiment: Induction of DNA strand scission activity against Escherichia coli pBR322 assessed as form 2 DNA levels at 50 uM after 60 mins by electrophoresis in presence of 20 uM Cu2+; format: functional; method in brief: as §1
Escherichia coli [3] = experiment: Induction of DNA strand scission activity against Escherichia coli pBR322 assessed as form 2 DNA levels at 500 uM after 60 mins by electrophoresis in absence of 20 uM Cu2+; format: functional; method in brief: as §1
Escherichia coli [4] = experiment: Induction of DNA strand scission activity against Escherichia coli pBR322 assessed as form 2 DNA levels at 500 uM after 60 mins by electrophoresis in presence of 20 uM Cu2+; format: functional; method in brief: as §1
Escherichia coli [5] = experiment: Induction of DNA strand scission activity against Escherichia coli pBR322 assessed as form 2 DNA levels at 10 uM after 60 mins by electrophoresis in presence of 20 uM Cu2+; format: functional; method in brief: as §1
Escherichia coli [6] = experiment: Induction of DNA strand scission activity against Escherichia coli pBR322 assessed as form 2 DNA levels at 100 uM after 60 mins by electrophoresis in presence of 20 uM Cu2+; format: functional; method in brief: as §1
Escherichia coli [7] = experiment: Induction of DNA strand scission activity against Escherichia coli pBR322 assessed as form 2 DNA levels at 200 uM after 60 mins by electrophoresis in absence of 20 uM Cu2+; format: functional; method in brief: as §1
Escherichia coli [8] = experiment: Induction of DNA strand scission activity against Escherichia coli pBR322 assessed as form 2 DNA levels at 25 uM after 60 mins by electrophoresis in presence of 20 uM Cu2+; format: functional; method in brief: as §1
Escherichia coli [9] = experiment: Induction of DNA strand scission activity against Escherichia coli pSP64 assessed as form 2 DNA levels at 100 uM after 2 hrs by electrophoresis in presence of equimolar amount of Cu2+
Escherichia coli [10] = experiment: Induction of DNA strand scission activity against Escherichia coli pSP64 assessed as form 2 DNA levels at 200 uM after 2 hrs by electrophoresis in presence of equimolar amount of Cu2+
Escherichia coli [11] = experiment: Induction of DNA strand scission activity against Escherichia coli pSP64 assessed as form 2 DNA levels at 10 uM after 2 hrs by electrophoresis in presence of equimolar amount of Cu2+

Structure (SMILES)	Activity (Escherichia coli [1])	Activity (Escherichia coli [2])	Activity (Escherichia coli [3])	Activity (Escherichia coli [4])	Activity (Escherichia coli [5])	Activity (Escherichia coli [6])	Activity (Escherichia coli [7])	Activity (Escherichia coli [8])	Activity (Escherichia coli [9])	Activity (Escherichia coli [10])	Activity (Escherichia coli [11])
C=C[C@H]1[C@H](O[C@@H]2O[C@H](CO)[C@@H](O)[C@H](O)[C@H]2O)OC=C2C(=O)N3CCc4cc(OC)c(O)cc4[C@H]3C[C@H]21	30%	18%	3%	42%	14%	25%					
C=C[C@H]1[C@H](O[C@@H]2O[C@H](CO)[C@@H](O)[C@H](O)[C@H]2O)OC=C2C(=O)N3CC[C@@]4(C(=O)Nc5ccccc54)[C@H]3C[C@H]21	58%	20%			10%	29%	3%	16%	28% and 16%	43% and 35%	0%
C=C[C@H]1[C@H](O[C@@H]2O[C@H](CO)[C@@H](O)[C@H](O)[C@H]2O)OC=C2C(=O)N3CC[C@]4(C(=O)Nc5ccccc54)[C@H]3C[C@H]21									5%	7%	0%
